Measurements taken from ChEMBL document CHEMBL1671867, “Novel polymyxin derivatives carrying only three positive charges are effective antibacterial agents” (Antimicrob Agents Chemother, 2008).
Values after ≈ are worked out from the molar mass of the structure shown. Blank lines part the entries; values can stand above or below the compound they belong to.

Key:
Type in all cases: functional
[1] = test system: Acinetobacter baumannii; test: (§1) Antibacterial activity against Acinetobacter baumannii ATCC 19606 by Etest method in presence of […] NAB739
[2] = test system: Acinetobacter baumannii; test: Antibacterial activity against Acinetobacter baumannii F264 by Etest method
In short: (§2)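 E-strip MIC on Mueller-Hinton agar without added peptide; inoculum per manufacturer, matching CLSI M2-A9.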

[3] = test system: Acinetobacter baumannii; test: (§3) Antibacterial activity against Acinetobacter baumannii F264 by Etest method in presence of […] NAB739
[4] = test system: Acinetobacter baumannii; test: Antibacterial activity against Acinetobacter baumannii ATCC 19606 by Etest method in presence of 1 ug/ml NAB739
[5] = test system: Acinetobacter baumannii; test: Antibacterial activity against Acinetobacter baumannii ATCC 19606 by Etest method in presence of 0.5 ug/ml NAB739
[6] = test system: Pseudomonas aeruginosa; test: Antibacterial activity against Pseudomonas aeruginosa ATCC 27853by Etest method in presence of 2 ug/ml NAB739
[7] = test system: Pseudomonas aeruginosa; test: (§4) Antibacterial activity against Pseudomonas aeruginosa ATCC 27853by Etest method in presence of […] NAB739
[8] = test system: Acinetobacter baumannii; test: as §3; remark: listed apart in the source
[9] = test system: Pseudomonas aeruginosa; test: Antibacterial activity against Pseudomonas aeruginosa ATCC 27853by Etest method
In short: (§5)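 MICs of the antibiotic taken from E-strips on Mueller-Hinton agar, run both with and without peptide. […] Inoculum was prepared per the strip manufacturer, matching CLSI M2-A9.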

[10] = test system: Acinetobacter baumannii; test: Antibacterial activity against Acinetobacter baumannii ATCC 19606 by Etest method
[11] = test system: Pseudomonas aeruginosa; test: Antibacterial activity against Pseudomonas aeruginosa ATCC 27853by Etest method in presence of 1 ug/ml NAB739; in short: as §5
[12] = test system: Acinetobacter baumannii; test: Antibacterial activity against Acinetobacter baumannii F264 by Etest method in presence of 1 ug/ml NAB739
[13] = test system: Pseudomonas aeruginosa; test: Antibacterial activity against Pseudomonas aeruginosa ATCC 27853by Etest method in presence of 0.5 ug/ml NAB739; in short: as §5
[14] = test system: Acinetobacter baumannii; test: Antibacterial activity against Acinetobacter baumannii F264 by Etest method in presence of 0.5 ug/ml NAB739
[15] = test system: Acinetobacter baumannii; test: Antibacterial activity against Acinetobacter baumannii ATCC 19606 by Etest method in presence of NAB739
[16] = test system: Acinetobacter baumannii; test: as §1; remark: listed apart in the source
[17] = test system: Pseudomonas aeruginosa; test: as §4; remark: listed apart in the source
[18] = test system: Acinetobacter baumannii; test: Antibacterial activity against Acinetobacter baumannii F264 by Etest method in presence of NAB739
[19] = test system: Escherichia coli; test: Antibacterial activity against Escherichia coli ATCC […] by Etest method in presence of 4 ug/ml NAB7064
[20] = test system: Escherichia coli; test: Antibacterial activity against Escherichia coli IH3080 by Etest method in presence of 2 ug/ml NAB7062
[21] = test system: Klebsiella pneumoniae; test: Antibacterial activity against Klebsiella pneumoniae ATCC 13883 by Etest method in presence of NAB7061; in short: as §5
[22] = test system: Escherichia coli; test: Antibacterial activity against Escherichia coli IH3080 by Etest method in presence of 1 ug/ml NAB7061
[23] = test system: Enterobacter cloacae; test: Ratio of the MIC for Enterobacter cloacae ATCC 23355 in the absence of NAB7061 to MIC for Enterobacter cloacae ATCC 23355 […] in the presence of 4 ug/ml of NAB7061
[24] = test system: Enterobacter cloacae; test: Antibacterial activity against Enterobacter cloacae ATCC 23355 […] by Etest method in presence of 4 ug/ml NAB7064
[25] = test system: Enterobacter cloacae; test: Antibacterial activity against Enterobacter cloacae ATCC 23355 by Etest method; in short: as §2
[26] = test system: Enterobacter cloacae; test: Antibacterial activity against Enterobacter cloacae ATCC 23355 […] by Etest method in presence of 2 ug/ml NAB7062
[27] = test system: Klebsiella pneumoniae; test: Antibacterial activity against Klebsiella pneumoniae ATCC 13883 by Etest method; in short: as §5
[28] = test system: Escherichia coli; test: Antibacterial activity against Escherichia coli IH3080 by Etest method in presence of NAB7061
[29] = test system: Klebsiella pneumoniae; test: Ratio of the MIC for Klebsiella pneumoniae ATCC 13883 in the absence of NAB7061 to MIC for Klebsiella pneumoniae ATCC 13883 in the presence of 4 ug/ml of NAB7061
[30] = test system: Escherichia coli; test: Antibacterial activity against Escherichia coli ATCC 25992 by Etest method; in short: as §2
[31] = test system: Enterobacter cloacae; test: Antibacterial activity against Enterobacter cloacae ATCC 23355 […] by Etest method in presence of NAB7061
[32] = test system: Escherichia coli; test: Antibacterial activity against Escherichia coli IH3080 by Etest method; in short: as §2
[33] = test system: Enterobacter cloacae; test: Antibacterial activity against Enterobacter cloacae ATCC 23355 […] by Etest method in presence of 1 ug/ml NAB7061
[34] = test system: Klebsiella pneumoniae; test: Antibacterial activity against Klebsiella pneumoniae ATCC 13883 by Etest method in presence of 1 ug/ml NAB7061; in short: as §5
[35] = test system: Escherichia coli; test: Ratio of the MIC for Escherichia coli IH3080 in the absence of NAB7061 to MIC for Escherichia coli IH3080 in the presence of 4 ug/ml of NAB7061
[36] = test system: Escherichia coli; test: Antibacterial activity against Escherichia coli IH3080 by Etest method in presence of 4 ug/ml NAB7064
[37] = test system: Klebsiella pneumoniae; test: Antibacterial activity against Klebsiella pneumoniae ATCC 13883 by Etest method in presence of 2 ug/ml NAB7061; in short: as §5
[38] = test system: Escherichia coli; test: Antibacterial activity against Escherichia coli ATCC […] by Etest method in presence of 2 ug/ml NAB7062
[39] = test system: Klebsiella pneumoniae; test: Antibacterial activity against Klebsiella pneumoniae ATCC 13883 by Etest method in presence of 4 ug/ml NAB7061; in short: as §5
[40] = test system: Escherichia coli; test: Antibacterial activity against Escherichia coli ATCC […] by Etest method in presence of NAB7061
[41] = test system: Escherichia coli; test: Antibacterial activity against Escherichia coli ATCC […] by Etest method in presence of 1 ug/ml NAB7061
[42] = test system: Escherichia coli; test: Ratio of the MIC for Escherichia coli ATCC 25992 in the absence of NAB7061 to MIC for Escherichia coli ATCC 25992 in the presence of 4 ug/ml of NAB7061

MIC [1]: 12 µg/mL
MIC [2]: > 256 µg/mL
MIC [3]: 12 µg/mL
MIC [4]: 1 µg/mL
MIC [5]: 4 µg/mL
MIC [6]: 192 µg/mL
MIC [7]: > 256 µg/mL
MIC [8]: 32 µg/mL
MIC [9]: > 256 µg/mL
MIC [10]: > 256 µg/mL
MIC [11]: > 256 µg/mL
MIC [12]: 1 µg/mL
MIC [13]: > 256 µg/mL
MIC [14]: 3 µg/mL
MIC [16]: 32 µg/mL
MIC [17]: > 256 µg/mL
SMILES: CC(=O)O[C@H]1C[C@@]2(C)[C@@H](C[C@@H](O)[C@H]3[C@@]4(C)CC[C@@H](O)[C@@H](C)[C@@H]4CC[C@@]32C)/C1=C(\CCC=C(C)C)C(=O)O [FUSIDIC ACID]
fractional inhibitory concentration index (FICI) [15]: <=0.172
fractional inhibitory concentration index (FICI) [18]: <=0.172

SMILES: CC[C@H]1OC(=O)[C@H](C)[C@@H](O[C@H]2C[C@@](C)(OC)[C@@H](O)[C@H](C)O2)[C@H](C)[C@@H](O[C@@H]2O[C@H](C)C[C@H](N(C)C)[C@H]2O)[C@](C)(O)C[C@@H](C)C(=O)[C@H](C)[C@@H](O)[C@]1(C)O [ERYTHROMYCIN]
MIC [19]: 0.75 µg/mL
MIC [20]: 2 µg/mL
MIC [21]: ≤ 0.143 µg/mL
MIC [22]: 4 µg/mL
Ratio [23]: 21
MIC [24]: 1.5 µg/mL
MIC [25]: 64 µg/mL (≈ 87.2 µM)
MIC [26]: 8 µg/mL
MIC [27]: 24 µg/mL (≈ 32.7 µM)
MIC [28]: 0.25 µg/mL
Ratio [29]: 24
MIC [30]: 32 µg/mL (≈ 43.6 µM)
MIC [31]: 0.375 µg/mL
MIC [32]: 16 µg/mL (≈ 21.8 µM)
MIC [33]: 48 µg/mL
MIC [34]: 4 µg/mL
Ratio [35]: 32
MIC [36]: 0.38 µg/mL
MIC [37]: 2 µg/mL
MIC [38]: 2 µg/mL
MIC [39]: 0.5 µg/mL
fractional inhibitory concentration index (FICI) [40]: 0.188
MIC [41]: 6 µg/mL
Ratio [42]: 32

SMILES: CN[C@H](CC(C)C)C(=O)N[C@H]1C(=O)N[C@@H](CC(N)=O)C(=O)N[C@H]2C(=O)N[C@H]3C(=O)N[C@H](C(=O)N[C@H](C(=O)O)c4cc(O)cc(O)c4-c4cc3ccc4O)[C@H](O)c3ccc(c(Cl)c3)Oc3cc2cc(c3O[C@@H]2O[C@H](CO)[C@@H](O)[C@H](O)[C@H]2O[C@H]2C[C@](C)(N)[C@H](O)[C@H](C)O2)Oc2ccc(cc2Cl)[C@H]1O [VANCOMYCIN]
MIC [1]: 8 µg/mL
MIC [2]: > 256 µg/mL
MIC [3]: 16 µg/mL
MIC [4]: 1 µg/mL
MIC [5]: 3 µg/mL
MIC [6]: > 256 µg/mL
MIC [7]: > 256 µg/mL
MIC [8]: 256 µg/mL
MIC [9]: > 256 µg/mL
MIC [10]: > 256 µg/mL
MIC [11]: > 256 µg/mL
MIC [12]: 1 µg/mL
MIC [13]: > 256 µg/mL
MIC [14]: 3 µg/mL
fractional inhibitory concentration index (FICI) [15]: <=0.156
MIC [16]: 64 µg/mL
MIC [17]: > 256 µg/mL
fractional inhibitory concentration index (FICI) [18]: <=0.188
